# Data taken from ChEMBL document CHEMBL1687739 (Antimicrob Agents Chemother, 2009).
# Active and inactive are the calls of the source. The rule behind the calls is not given here.
# Key:
# Plasmodium falciparum = test: Antiplasmodial activity against erythrocytic stage of chloroquine - and pyrimethamine-resistant Plasmodium falciparum K1 assessed as [3H]hypoxanthine incorporation after 48 hrs; type: functional, organism-based
# Method in brief: (§1)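 K1 erythrocytic stages were cultured in hypoxanthine-free RPMI 1640 with Albumax, A+ RBC at 2.5% hematocrit and 0.3% parasitemia. DMSO stocks were 10 mg/ml; seven twofold dilutions covered 5 to 0.156 μg/ml. Plates were held at 37°C in 4% CO2/3% O2/93% N2 for 48 h, then 0.5 μCi [3H]hypoxanthine was added for 24 h and scintillation counted. IC50 from sigmoidal curves. SI = L-6 CC50/IC50.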
# Trypanosoma cruzi = test: Antitrypanosomal activity against Trypanosoma cruzi Tulahuen C2C4 trypomastigote after 48 hrs; type: functional, organism-based; conditions: Tulahuen C2C4, 48 h
# Method in brief: (§2)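 T. cruzi Tulahuen C2C4 (LacZ) trypomastigotes, 5,000/well, were added to rat L-6 myoblasts seeded 24 h earlier in RPMI 1640 with 10% FBS. After 48 h the medium was replaced with seven threefold drug dilutions (90 to 0.123 μg/ml) and incubated 96 h. CPRG-Nonidet was added and read at 540 nm after 2–6 h to give IC50. Duplicates, assay repeated at least once. SI = L-6 CC50/parasite IC50.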
# Leishmania donovani = test: Antileishmanial activity against Leishmania donovani MHOM/ET/67/L82 amastigote after 72 hrs; type: functional, organism-based; conditions: MHOM/ET/67/L82, 72 h
# Method in brief: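 Axenic amastigotes were grown at 37°C under 5% CO2 in SM medium, pH 5.4, with 10% heat-inactivated FBS. 10^5 per well were exposed 72 h to serial dilutions (30 to 0.041 μg/ml). Alamar Blue was added for 2 h, then fluorescence read at ex 536/em 588 nm as % of control. IC50 came from sigmoidal curves. Duplicates, repeated at least once.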
# [1] = Cytotoxicity against rat L6 cells after 72 hrs by microplate alamar blue assay; type: cell-based
# Method in brief: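 Rat skeletal myoblast L-6 cells, 4 × 10^4/well in RPMI 1640 with L-glutamine and 10% FBS, were given seven threefold dilutions (90 to 0.123 μg/ml) for 72 h. Alamar Blue was added for 2 h and fluorescence read at ex 536/em 588 nm. Tested in duplicate, assay repeated at least once.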
# [2] = Selectivity index, CC50 for rat L-6 cells to IC50 for erythrocytic stage of chloroquine - and pyrimethamine-resistant Plasmodium falciparum K1; type: functional; method in brief: as §1
# [3] = Selectivity index, CC50 for rat L-6 cells to IC50 for Trypanosoma brucei rhodesiense ST1B900 trypomastigote […]; type: functional
# Method in brief: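 Bloodstream-form STIB900, 10^4/well in supplemented MEM with 15% heat-inactivated horse serum, were exposed to seven threefold dilutions (90 to 0.123 μg/ml) for 72 h at 37°C, 5% CO2. Alamar Blue was added for 2–4 h, then fluorescence read at ex 536/em 588 nm. SI = L-6 CC50/IC50. Duplicates, repeated at least once.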
# [4] = Selectivity index, CC50 for rat L-6 cells to IC50 for Trypanosoma cruzi Tulahuen C2C4 trypomastigote; type: functional; method in brief: as §2
# [5] = system: Trypanosoma brucei rhodesiense; test: Antitrypanosomal activity against Trypanosoma brucei rhodesiense ST1B900 trypomastigote infected in NMR1 mouse assessed as survival of mouse at 50 mg/kg, ip administered on day 3 post infection for 4 days; type: functional, organism-based; set-up: dose 50 mg/kg
Compound,IC50 (Plasmodium falciparum),IC50 (Trypanosoma cruzi),IC50 (Leishmania donovani),CC50 at 72 h [1],Selectivity Index [2],Selectivity Index [3],Selectivity Index [4],Activity [5]
CC(C)(C)OC(=O)NCCCCCNC1CCN(CCc2ccccc2)CC1,1.53 µM,69 µM,> 77 µM,95.6 µM,,,,
N=C(N)NCCCCCCCCNC(=N)N.O=S(=O)(O)O,0.106 µM,,,> 276 µM,>2608,,,
CCC(=O)N(CCCCCCCCN/C(=N/C(=O)OC(C)(C)C)NC(=O)OC(C)(C)C)C1CCN(CCc2ccccc2)CC1,0.6 µM,12.3 µM,14.8 µM,21.5 µM,35,,,
CC(C)(C)OC(=O)NCCCCCCCCCCCCNC1CCN(CCc2ccccc2)CC1,0.32 µM,3.16 µM,17.8 µM,8.2 µM,25,52,<3,
CC(C)(C)OC(=O)NCCCCCCCCCNC1CCN(CCc2ccccc2)CC1,0.36 µM,3.73 µM,> 67 µM,6.05 µM,16,48,<3,
CC(C)(C)OC(=O)NCCCCNC1CCN(CCc2ccccc2)CC1,1.28 µM,56.3 µM,> 80 µM,155 µM,,,,
CC(C)(C)OC(=O)NCCNC1CCN(CCc2ccccc2)CC1,2.06 µM,55.5 µM,81.2 µM,174 µM,,,,
CCCCCCCCCCCCCCCCOP(=O)([O-])OCC[N+](C)(C)C [MILTEFOSINE],,,0.205 µM,,,,,
CCC(=O)N(CCCN/C(=N/C(=O)OC(C)(C)C)NC(=O)OC(C)(C)C)C1CCN(CCc2ccccc2)CC1,1.35 µM,> 53 µM,31 µM,80.7 µM,,,,
CCC(=O)N(CCN/C(=N/C(=O)OC(C)(C)C)NC(=O)OC(C)(C)C)C1CCN(CCc2ccccc2)CC1,1.85 µM,36.8 µM,19.1 µM,35.6 µM,,,,
CC(C)(C)OC(=O)NCCCCCCCNC1CCN(CCc2ccccc2)CC1,0.77 µM,11.9 µM,> 72 µM,32.9 µM,42,41,,
N=C(N)NCCCCCCCCCNC(=N)N.O=S(=O)(O)O,0.084 µM,,,> 265 µM,>3162,,,
CCCCCCCCCCCCCNC(=N)N.O=S(=O)(O)O [AMINO(TRIDECYLAMINO)METHANIMINIUM HYDROGENSULFATE],7.98 µM,,,19.6 µM,2.4,,,
CCC(=O)N(CCCCCCCCCNC(=O)OC(C)(C)C)C1CCN(CCc2ccccc2)CC1,1.43 µM,11.7 µM,34.8 µM,16 µM,,,,
N=C(N)NCCCCCCNC(=N)N.O=S(=O)(O)O,0.445 µM,,,> 302 µM,>679,,,
CC(C)(C)OC(=O)NCc1cccc(CNC2CCN(CCc3ccccc3)CC2)c1,1.66 µM,17.3 µM,78.1 µM,111 µM,,219,,
CCC(=O)N(CCCCCCCCCCCCN/C(=N/C(=O)OC(C)(C)C)NC(=O)OC(C)(C)C)C1CCN(CCc2ccccc2)CC1,0.41 µM,5.2 µM,5.78 µM,7.54 µM,18,,<3,
CC(C)(C)OC(=O)NCCCCCCCCNC1CCN(CCc2ccccc2)CC1,0.62 µM,5.72 µM,> 69 µM,15.5 µM,25,130,<3,inactive
CCC(=O)N(CCCCCCN/C(=N/C(=O)OC(C)(C)C)NC(=O)OC(C)(C)C)C1CCN(CCc2ccccc2)CC1,0.85 µM,23.2 µM,13.2 µM,24.9 µM,29,,,
O=[N+]([O-])c1cccc(NC2CCN(CCc3ccccc3)CC2)c1,10.6 µM,46.1 µM,23.2 µM,257 µM,,,,
CC(C)(C)OC(=O)NCCCCCCNC1CCN(CCc2ccccc2)CC1,0.9 µM,28.6 µM,> 74 µM,39.3 µM,43,36,,
CCC(=O)N(CCCCCCCCCCCCNC(=O)OC(C)(C)C)C1CCN(CCc2ccccc2)CC1,1.32 µM,8.07 µM,6.2 µM,13.8 µM,,,<3,
CC(C)(C)OC(=O)NCCCNC1CCN(CCc2ccccc2)CC1,2.08 µM,55.4 µM,68.9 µM,129 µM,,,,
